Measured values published in ChEMBL document CHEMBL1151821, “Macrocyclic peptidomimetic beta-secretase (BACE-1) inhibitors with activity in vivo” (Bioorg Med Chem Lett, 2009).

Key:
Brain [1] = assay: Drug level in APP51/16 transgenic mouse brain expressing human APP at 100 umol/kg, po administered twice at 3 hrs interval measured after 7 hrs of last dose; conditions: in vivo
[2] = Drug level in C57BL/6 mouse brain at 30 umol/kg, iv after 5 hrs; type: ADME, organism-based; conditions: read-out: Drug uptake
Summary of the method: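 C57BL/6 mice, single i.v. dose of 30 µmol/kg. Compound levels in brain and plasma followed over 5 h; brain:plasma ratio from 5 min to 5 h.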

Brain [3] = assay: Drug level in APP51/16 transgenic mouse brain expressing human APP at 30 umol/kg, iv after 5 hrs; type: ADME, organism-based; conditions: in vivo
Summary of the method: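 Single i.v. dose of 30 µmol/kg in APP51/16 transgenic mice (human APP, brain-specific promoter), sacrificed 5 h after dosing. Compound level measured in brain.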

in vivo [4] = conditions: C57BL/6, mouse, brain/plasma, iv, 30 umol/kg
in vivo [5] = conditions: C57BL/6, mouse, brain/plasma, iv, 30 umol/kg; remark: listed apart in the source
Brain [6] = assay: Drug level in APP51/16 transgenic mouse brain expressing human APP at 30 umol/kg, iv administered twice at 2 hrs interval measured after 3 hrs of last dose; conditions: in vivo

Drug uptake (Brain [1]) [µmol/kg]	Compound	concentration at 5 h [2] [nM]	Drug uptake (Brain [3]) [µmol/kg]	Kp at 5 min (in vivo [4])	Kp at 5 h (in vivo [5])	Drug uptake (Brain [6]) [µmol/kg]
1.5	CC(C)c1ccc2c(c1)[C@@H](NC[C@@H](O)[C@@H]1C[C@H](C)CCCCCCCCC(=O)N(C)[C@@H](C)C(=O)N1)CC(C)(C)O2	–	–	–	–	–
–	CC(C)c1cccc(CNC[C@@H](O)[C@@H]2C[C@H](C)CCCCCCCCC(=O)N(C)[C@@H](C)C(=O)N2)c1	> 1000	1.3	1.5	4	4.3
